Measured values from ChEMBL document CHEMBL1156818, “Rational design of indoleamine 2,3-dioxygenase inhibitors” (J Med Chem, 2010).
Blank lines part the entries; values can stand above or below the molecule they belong to.

Experiments:
[1] = molecular target: T1, Indoleamine 2,3-dioxygenase 1 (Homo sapiens, UniProt P14902)
[2] = Cytotoxicity against mouse P815B cells expressing mouse recombinant TDO by MTT assay; assay type: cell-based; details: for CC50: mouse, P815B cells expressing mouse recombinant TDO, read-out: LD50 (the source's name)
Summary of the method: (§1)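 Cells (2 × 10⁵/well) incubated 8 h at 37 °C in HBSS with 80 μM L-Trp and compound titrated 0.312–80 μM or 1.56–400 μM. Supernatant was removed; the remaining cells received culture medium (Iscove, 10% FCS, amino acids) plus MTT for 3-4 h at 37 °C.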

[3] = Cytotoxicity against mouse P815B cells expressing mouse recombinant IDO by MTT assay; assay type: cell-based; details: read-out: LD50 (the source's name)
Summary of the method: as §1

[4] = molecular target: Tryptophan 2,3-dioxygenase (Mus musculus, UniProt P48776); assay: Inhibition of mouse recombinant TDO expressed in mouse P815B cells assessed as blockade of tryptophan degradation by HPLC; assay type: cell-based
[5] = molecular target: Indoleamine 2,3-dioxygenase 1 (Mus musculus, UniProt P28776); assay: Inhibition of mouse recombinant IDO expressed in mouse P815B cells assessed as blockade of tryptophan degradation by HPLC; assay type: cell-based
[6] = (§2) Cytotoxicity against HEK293 cells expressing human recombinant IDO by MTT assay; assay type: cell-based; details: human, HEK293 cells expressing human recombinant IDO; read-out: LD50 (the source's name)
Summary of the method: as §1

[7] = molecular target: T1, Indoleamine 2,3-dioxygenase 1; assay: Inhibition of human recombinant IDO expressed in HEK293 cells assessed as blockade of tryptophan degradation by HPLC; assay type: cell-based
HEK293 = assay: as §2; assay type: cell-based; details: Homo sapiens, HEK293
Summary of the method: as §1

Chain of Indoleamine 2,3-dioxygenase 1 (Mus musculus, UniProt P28776) (P28776 whole entry): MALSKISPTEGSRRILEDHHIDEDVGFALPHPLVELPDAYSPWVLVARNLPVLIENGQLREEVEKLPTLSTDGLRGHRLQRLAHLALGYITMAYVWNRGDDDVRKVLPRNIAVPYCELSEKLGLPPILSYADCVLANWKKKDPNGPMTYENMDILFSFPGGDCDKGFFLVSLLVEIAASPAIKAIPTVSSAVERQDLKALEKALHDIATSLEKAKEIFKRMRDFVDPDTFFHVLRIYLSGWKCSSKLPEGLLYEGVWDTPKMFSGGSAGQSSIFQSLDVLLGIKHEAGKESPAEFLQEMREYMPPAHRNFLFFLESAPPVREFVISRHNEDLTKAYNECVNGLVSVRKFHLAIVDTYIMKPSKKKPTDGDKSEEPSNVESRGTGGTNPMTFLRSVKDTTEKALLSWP
Chain of Tryptophan 2,3-dioxygenase (P48776 whole entry): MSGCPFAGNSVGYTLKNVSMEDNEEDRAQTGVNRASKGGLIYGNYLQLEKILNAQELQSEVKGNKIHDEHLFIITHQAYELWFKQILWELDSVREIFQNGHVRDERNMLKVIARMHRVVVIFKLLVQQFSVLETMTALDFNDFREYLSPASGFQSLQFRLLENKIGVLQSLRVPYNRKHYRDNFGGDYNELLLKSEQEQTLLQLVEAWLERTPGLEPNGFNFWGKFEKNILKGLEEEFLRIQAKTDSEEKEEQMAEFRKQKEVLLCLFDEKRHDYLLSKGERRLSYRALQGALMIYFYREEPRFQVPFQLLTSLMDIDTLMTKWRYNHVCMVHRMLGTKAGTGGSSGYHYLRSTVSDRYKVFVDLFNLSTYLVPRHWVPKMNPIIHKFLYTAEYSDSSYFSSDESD
T1 sequence (P14902 whole entry): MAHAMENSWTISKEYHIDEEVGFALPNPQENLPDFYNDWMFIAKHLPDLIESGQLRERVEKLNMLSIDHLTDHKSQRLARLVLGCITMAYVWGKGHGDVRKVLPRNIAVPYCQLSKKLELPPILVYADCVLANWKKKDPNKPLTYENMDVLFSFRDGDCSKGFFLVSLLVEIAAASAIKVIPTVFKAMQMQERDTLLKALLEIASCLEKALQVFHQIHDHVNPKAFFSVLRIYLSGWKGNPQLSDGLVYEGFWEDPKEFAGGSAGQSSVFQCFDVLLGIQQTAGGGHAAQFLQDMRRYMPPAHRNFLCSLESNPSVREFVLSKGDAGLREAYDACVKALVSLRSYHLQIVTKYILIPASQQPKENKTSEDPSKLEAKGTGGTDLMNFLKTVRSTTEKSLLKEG

SMILES: CCC(CC)Nc1ccc(O)c2ccccc12
- IC50 ([1]; read-out: IC50): 3.5 µM

SMILES: CN(C)c1ccc(O)c2ccccc12
- IC50 ([1]; read-out: IC50): 1000 µM

SMILES: Oc1ccc(NC2CCCCC2)c2ccccc12
- IC50 ([1]; read-out: IC50): 15 µM

SMILES: c1ccc(-c2cnn[nH]2)cc1
- CC50 [2]: > 400 µM
- CC50 [3]: > 80 µM
- IC50 [4]: > 400 µM
- IC50 ([5]; read-out: IC50): 5 µM
- CC50 [6]: > 400 µM

SMILES: Oc1ccc(O)c2ccccc12
- CC50 [2]: 10 µM
- CC50 [3]: 40 µM
- IC50 [4]: > 10 µM
- CC50 [6]: 40 µM

SMILES: Oc1cccc2cccnc12 [OXYQUINOLINE]
- IC50 ([1]; read-out: IC50): 750 µM

SMILES: NCCCNc1ccc(O)c2ccccc12
- IC50 ([1]; read-out: IC50): 5 µM

SMILES: Oc1ccc(NCc2ccccc2)c2ccccc12
- IC50 ([1]; read-out: IC50): 2.5 µM

SMILES: CC(C)Nc1ccc(O)c2ccccc12
- IC50 [7]: 12.5 µM
- CC50 [2]: 15 µM
- CC50 [3]: > 80 µM
- IC50 [4]: > 15 µM
- IC50 ([5]; read-out: IC50): 30 µM
- CC50 [6]: 100 µM
- IC50 ([1]; read-out: IC50): 2.5 µM

SMILES: CC1=C/C(=N\C(C)C)c2ccccc2C1=O
- IC50 [7]: > 50 µM
- CC50 [2]: 10 µM
- CC50 [3]: 15 µM
- IC50 [4]: 6.3 µM
- IC50 ([5]; read-out: IC50): 4 µM
- CC50 [6]: 50 µM
- IC50 ([1]; read-out: IC50): 0.2 µM

SMILES: SC1Nc2ccccc2S1 (centres undefined)
- IC50 [7]: 7 µM
- LD50 ([2]; Mus musculus, P815B): > 80 µM
- CC50 [3]: > 80 µM
- IC50 [4]: > 80 µM
- IC50 ([5]; read-out: IC50): 20 µM
- LD50 (HEK293): > 80 µM
- IC50 ([1]; read-out: IC50): 50 µM

SMILES: CC(C)Nc1ccc(O)c2ncccc12
- CC50 [3]: > 200 µM
- IC50 ([5]; p815b): Not Active
- IC50 ([1]; read-out: IC50): 15 µM

SMILES: Oc1ccc(Cl)cc1Cc1cc(Cl)ccc1O [DICHLOROPHEN]
- CC50 [3]: 0.2 µM
- IC50 ([5]; p815b): Not Active

SMILES: CCNc1ccc(O)c2ccccc12
- CC50 [2]: 50 µM
- CC50 [3]: 400 µM
- IC50 [4]: > 50 µM
- CC50 [6]: 200 µM

SMILES: CCNc1ccc(O)c2ncccc12
- CC50 [3]: 20 µM
- IC50 ([5]; p815b): Not Active
- IC50 ([1]; read-out: IC50): 40 µM

SMILES: SC1Nc2cc(Cl)ccc2S1 (centres undefined)
- IC50 ([1]; read-out: IC50): 50 µM

SMILES: CC(C)CNc1ccc(O)c2ccccc12
- IC50 ([1]; read-out: IC50): 25 µM

SMILES: Nc1ccc(O)c2ncccc12
- CC50 [2]: 5 µM
- CC50 [3]: 2.5 µM
- IC50 [4]: 5 µM
- IC50 ([5]; read-out: IC50): 1 µM
- IC50 ([1]; read-out: IC50): 3 µM

SMILES: Nc1ccc2c(c1)SC(S)N2 (centres undefined)
- IC50 [1]: Not Active

SMILES: Sc1nc(-c2ccccc2)cs1
- CC50 [2]: > 80 µM
- CC50 [3]: > 80 µM
- IC50 [4]: > 80 µM
- IC50 ([5]; read-out: IC50): 20 µM
- CC50 [6]: > 80 µM

SMILES: CCC(CC)/N=C1/C=C(C2=C/C(=N\C(CC)CC)c3ccccc3C2=O)C(=O)c2ccccc21
- IC50 [7]: 50 µM
- CC50 [2]: 100 µM
- CC50 [3]: 200 µM
- IC50 [4]: > 50 µM
- IC50 ([5]; read-out: IC50): > 200 µM
- CC50 [6]: > 400 µM
- IC50 ([1]; read-out: IC50): 0.52 µM

SMILES: Nc1ccccc1Oc1ccccc1
- IC50 ([1]; read-out: IC50): > 1000 µM

SMILES: c1cc(-c2cnn[nH]2)ccn1
- CC50 [3]: 200 µM
- IC50 ([5]; p815b): Not Active
- IC50 ([1]; read-out: IC50): 5 µM

SMILES: Nc1ccc(O)c2ccccc12
- CC50 [3]: 2 µM
- IC50 ([5]; p815b): Not Active
- IC50 ([1]; read-out: IC50): 6 µM

SMILES: CC(C)(C)Nc1ccc(O)c2ccccc12
- CC50 [3]: 20 µM
- IC50 ([5]; p815b): Not Active
- IC50 ([1]; read-out: IC50): 4 µM

SMILES: CCN(CC)CCNc1ccc(O)c2ccccc12
- IC50 ([1]; read-out: IC50): 3 µM

SMILES: CCCNc1ccc(O)c2ccccc12
- CC50 [3]: 20 µM
- IC50 ([5]; p815b): Not Active
- IC50 ([1]; read-out: IC50): 4.5 µM

SMILES: CC(C)/N=C1/C=C(C2=C/C(=N\C(C)C)c3ccccc3C2=O)C(=O)c2ccccc21
- IC50 [7]: 25 µM
- CC50 [2]: 100 µM
- CC50 [3]: 50 µM
- IC50 [4]: > 50 µM
- IC50 ([5]; read-out: IC50): > 50 µM
- CC50 [6]: 50 µM
- IC50 ([1]; read-out: IC50): 0.45 µM

SMILES: Cn1cc(C[C@H](N)C(=O)O)c2ccccc21 [(L)-1-METHYLTRYPTOPHAN]
- CC50 [2]: > 400 µM
- CC50 [3]: > 1000 µM
- IC50 [4]: > 400 µM
- CC50 [6]: > 400 µM

More lines, now with the values ahead:

- IC50 ([1]; read-out: IC50): 12.5 µM
SMILES: CNc1ccc(O)c2ccccc12

- IC50 ([1]; read-out: IC50): > 200 µM
SMILES: O=C1c2ccccc2-c2ccccc21

- IC50 ([1]; read-out: IC50): 5.5 µM
SMILES: COc1ccc(N)c2ccccc12

- IC50 ([1]; read-out: IC50): 400 µM
SMILES: Oc1cccc2[nH]c3ccccc3c12

- IC50 ([1]; read-out: IC50): 60 µM
SMILES: C[C@H](N)C(=O)Nc1ccc(O)c2ccccc12

- IC50 [1]: Not Active
SMILES: OC1Cc2ccccc2N1 (centres undefined)

- IC50 [1]: Not Active
SMILES: NC1Nc2ccccc2S1 (centres undefined)

- IC50 ([1]; read-out: IC50): 50 µM
SMILES: CN(C)CSC1Nc2ccccc2S1 (centres undefined)

- IC50 ([1]; read-out: IC50): 500 µM
SMILES: O=C(c1ccccc1)c1cccc(O)c1

- IC50 ([1]; read-out: IC50): 400 µM
SMILES: Nc1ccc(Nc2ccccc2)cc1

- IC50 ([1]; read-out: IC50): > 1000 µM
SMILES: OC1c2ccccc2-c2ccccc21

- IC50 ([1]; read-out: IC50): 1000 µM
SMILES: Nc1nc(-c2ccccc2)cs1

- IC50 ([1]; read-out: IC50): 1000 µM
SMILES: O=C(c1ccccc1)c1ccccc1 [BENZOPHENONE]

- IC50 ([1]; read-out: IC50): 400 µM
SMILES: N[C@@H](CO)C(=O)Nc1ccc(O)c2ccccc12

- IC50 [1]: Not Active
SMILES: OC1Nc2ccccc2S1 (centres undefined)

- IC50 ([1]; read-out: IC50): 44 µM
SMILES: NCCNc1ccc(O)c2ccccc12

- IC50 [1]: Not Active
SMILES: CSC1Nc2ccccc2S1 (centres undefined)

- IC50 [1]: Not Active
SMILES: CN1c2ccccc2SC1S (centres undefined)

- IC50 ([1]; read-out: IC50): > 1000 µM
SMILES: CN(C)CSc1nc(-c2ccccc2)cs1

- IC50 ([1]; read-out: IC50): 680 µM
SMILES: c1cncc(-c2c[nH]nn2)c1

- IC50 ([1]; read-out: IC50): 200 µM
SMILES: O=C(Nc1ccc(O)c2ccccc12)[C@@H]1CCCN1

- IC50 [1]: Not Active
SMILES: OC1Nc2ccccc2N1

- IC50 [1]: Not Active
SMILES: SC1Nc2ccccc2N1

- IC50 ([1]; read-out: IC50): 12.5 µM
SMILES: OCCOc1ccc(O)c2ccccc12

- IC50 ([1]; read-out: IC50): 90 µM
SMILES: C[C@@H](N)C(=O)Nc1ccc(O)c2ccccc12

- IC50 ([1]; read-out: IC50): 105 µM
SMILES: NCC(=O)Nc1ccc(O)c2ccccc12
